The values below come from ChEMBL document CHEMBL5705905, “Pharmacological targeting of kinases MST1 and MST2 augments tissue repair and regeneration” (Sci Transl Med, 2016).

The IC50 is the concentration needed to halve the response being measured. The clearance is a measure of how efficiently the substance is removed, as volume per time. Higher therefore signals a high capacity for elimination.

The target in data set [1] is T1, Serine/threonine-protein kinase 3 (Homo sapiens, UniProt Q13188).
T1 sequence (Q13188 whole entry): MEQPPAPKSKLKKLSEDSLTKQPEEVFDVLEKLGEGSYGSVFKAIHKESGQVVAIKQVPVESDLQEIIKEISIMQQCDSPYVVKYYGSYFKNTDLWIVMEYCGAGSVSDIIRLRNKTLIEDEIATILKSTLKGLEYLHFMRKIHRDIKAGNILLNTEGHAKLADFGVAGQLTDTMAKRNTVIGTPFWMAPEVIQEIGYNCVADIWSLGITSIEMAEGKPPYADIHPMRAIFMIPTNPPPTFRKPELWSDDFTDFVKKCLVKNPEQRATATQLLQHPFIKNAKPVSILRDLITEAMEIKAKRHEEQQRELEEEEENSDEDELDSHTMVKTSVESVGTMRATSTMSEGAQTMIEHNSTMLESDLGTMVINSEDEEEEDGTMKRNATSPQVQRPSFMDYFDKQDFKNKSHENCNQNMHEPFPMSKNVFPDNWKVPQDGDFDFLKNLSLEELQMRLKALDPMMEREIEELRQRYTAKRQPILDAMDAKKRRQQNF
Description: Inhibition of Flag-tagged full-length MST2 (unknown origin) transfected in HEK293T cells assessed as MOB1a phosphorylation level incubated for 3 hrs by immunoblot analysis. Background: Immunoblotting shows a protein as a band on a membrane.

For data set [2], the target named is Activin receptor type-1B (Homo sapiens) (UniProt P36896). Kind of data set: Inhibition of ACVR1B (unknown origin) assessed as remaining activity at 1 uM by Kinome scan method relative to control. Summed up:
(§1)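 Active-site-dependent competition-binding (KINOMEscan) panel of 468 kinases, test compound at 1 μM (from a 10 mM DMSO stock). Read-out is ctrl% = (test signal − positive control signal)/(negative control signal − positive control signal) × 100. DMSO is the negative control (100%) and a control compound is the positive control (0%). Lower ctrl% means tighter binding.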

The target of data set [3] is RAC-alpha serine/threonine-protein kinase (Homo sapiens) (UniProt P31749). Kind of data set: Inhibition of AKT1 (unknown origin) assessed as remaining activity at 1 uM by Kinome scan method relative to control. The gist of the method: as §1
Data set [4] deals with Calcium/calmodulin-dependent protein kinase type II subunit alpha (Homo sapiens) (UniProt Q9UQM7). Kind of data set: Inhibition of CAMK2A (unknown origin) assessed as remaining activity at 1 uM by Kinome scan method relative to control. The gist of the method: (§2)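 Active-site-dependent competition-binding profiling (KINOMEscan) at 1 μM against a 468-kinase panel; compound supplied from a 10 mM DMSO stock. Read-out is ctrl% = (test signal − positive control signal)/(negative control signal − positive control signal) × 100. DMSO is the negative control (100%) and a control compound the positive control (0%). Lower ctrl% means tighter binding.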

The target in data set [5] is Calcium/calmodulin-dependent protein kinase type II subunit gamma (Homo sapiens) (UniProt Q13555). Description: Inhibition of CAMK2G (unknown origin) assessed as remaining activity at 1 uM by Kinome scan method relative to control. Summed up: as §2
In data set [6] the target is Cyclin-dependent kinase 7 (Homo sapiens) (UniProt P50613). Kind of data set: Inhibition of CDK7 (unknown origin) assessed as remaining activity at 1 uM by Kinome scan method relative to control. The gist of the method:
as §2

The target of data set [7] is Serine/threonine-protein kinase Chk1 (Homo sapiens) (UniProt O14757). Description: Inhibition of CHEK1 (unknown origin) assessed as remaining activity at 1 uM by Kinome scan method relative to control. The gist of the method: as §2
The target of data set [8] is Death-associated protein kinase 2 (Homo sapiens) (UniProt Q9UIK4). Description: Inhibition of DAPK2 (unknown origin) assessed as remaining activity at 1 uM by Kinome scan method relative to control. The gist of the method: as §2
For data set [9], the target named is Ephrin type-A receptor 2 (Homo sapiens) (UniProt P29317). Kind of data set: Inhibition of EPHA2 (unknown origin) assessed as remaining activity at 1 uM by Kinome scan method relative to control.
Data set [10] concerns the target Glycogen synthase kinase-3 beta (Homo sapiens) (UniProt P49841). Description: Inhibition of GSK3beta (unknown origin) assessed as remaining activity at 1 uM by Kinome scan method relative to control.
In data set [11] the target is Mitogen-activated protein kinase 9 (Homo sapiens) (UniProt P45984). Kind of data set: Inhibition of JNK2 (unknown origin) assessed as remaining activity at 1 uM by Kinome scan method relative to control.
For data set [12], the target named is Myosin-IIIa (Homo sapiens) (UniProt Q8NEV4). Kind of data set: Inhibition of MYO3A (unknown origin) assessed as remaining activity at 1 uM by Kinome scan method relative to control.
The target of data set [13] is Myosin-IIIb (Homo sapiens) (UniProt Q8WXR4). Description: Inhibition of MYO3B (unknown origin) assessed as remaining activity at 1 uM by Kinome scan method relative to control.
Data set [14] concerns the target Cyclin-dependent kinase 16 (Homo sapiens) (UniProt Q00536). Kind of data set: Inhibition of PCTK1 (unknown origin) assessed as remaining activity at 1 uM by Kinome scan method relative to control.
The target of data set [15] is Cyclin-dependent kinase 14 (Homo sapiens) (UniProt O94921). Kind of data set: Inhibition of PFTK1 (unknown origin) assessed as remaining activity at 1 uM by Kinome scan method relative to control.
In data set [16] the target is Phosphorylase b kinase gamma catalytic chain, skeletal muscle/heart isoform (Homo sapiens) (UniProt Q16816). Description: Inhibition of PHKG1 (unknown origin) assessed as remaining activity at 1 uM by Kinome scan method relative to control.
Data set [17] addresses Phosphatidylinositol 5-phosphate 4-kinase type-2 beta (Homo sapiens) (UniProt P78356). Description: Inhibition of PIP5K2B (unknown origin) assessed as remaining activity at 1 uM by Kinome scan method relative to control.
The target in data set [18] is cAMP-dependent protein kinase catalytic subunit alpha (Homo sapiens) (UniProt P17612). Kind of data set: Inhibition of PKAC-alpha (unknown origin) assessed as remaining activity at 1 uM by Kinome scan method relative to control.
Data set [19] addresses Mitogen-activated protein kinase kinase kinase 7 (Homo sapiens) (UniProt O43318). Kind of data set: Inhibition of TAK1 (unknown origin) assessed as remaining activity at 1 uM by Kinome scan method relative to control.
Data set [20] has as its target Tyrosine-protein kinase TXK (Homo sapiens) (UniProt P42681). Kind of data set: Inhibition of TXK (unknown origin) assessed as remaining activity at 1 uM by Kinome scan method relative to control.
The target of data set [21] is Serine/threonine-protein kinase DCLK1 (Homo sapiens, UniProt O15075). Kind of data set: Inhibition of DCAMKL1 (unknown origin) in presence of ATP by enzymatic assay.
Data set [22] can be described thus: Inhibition of recombinant His-tagged full-length MST1 Y101F mutant (unknown origin) expressing in Escherichia coli assessed as MOB1 phosphorylation level incubated for 15 min by immunoblot analysis. The arrangement: species or system Homo sapiens.
Data set [23] is described as follows: Clearance in male Sprague-Dawley rat at 5 mg/kg, iv measured for 24 hrs by LC-MS/MS analysis. Format: ADME, organism-based. Particulars: in vivo. Summed up: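 Sprague-Dawley rats, single intravenous or oral dose. Parameters (half-life, AUC, bioavailability) reported in a supplementary table.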
For another data set, the system named is Mus musculus. Description: Protection against APAP induced liver injury in mouse assessed as cell death at 1 mg/kg, ip administered at 1.5 hrs in the presence of NAC relative to control. Type of data set: functional.

Ephrin type-A receptor 2 (Homo sapiens), sequence (P29317 whole entry): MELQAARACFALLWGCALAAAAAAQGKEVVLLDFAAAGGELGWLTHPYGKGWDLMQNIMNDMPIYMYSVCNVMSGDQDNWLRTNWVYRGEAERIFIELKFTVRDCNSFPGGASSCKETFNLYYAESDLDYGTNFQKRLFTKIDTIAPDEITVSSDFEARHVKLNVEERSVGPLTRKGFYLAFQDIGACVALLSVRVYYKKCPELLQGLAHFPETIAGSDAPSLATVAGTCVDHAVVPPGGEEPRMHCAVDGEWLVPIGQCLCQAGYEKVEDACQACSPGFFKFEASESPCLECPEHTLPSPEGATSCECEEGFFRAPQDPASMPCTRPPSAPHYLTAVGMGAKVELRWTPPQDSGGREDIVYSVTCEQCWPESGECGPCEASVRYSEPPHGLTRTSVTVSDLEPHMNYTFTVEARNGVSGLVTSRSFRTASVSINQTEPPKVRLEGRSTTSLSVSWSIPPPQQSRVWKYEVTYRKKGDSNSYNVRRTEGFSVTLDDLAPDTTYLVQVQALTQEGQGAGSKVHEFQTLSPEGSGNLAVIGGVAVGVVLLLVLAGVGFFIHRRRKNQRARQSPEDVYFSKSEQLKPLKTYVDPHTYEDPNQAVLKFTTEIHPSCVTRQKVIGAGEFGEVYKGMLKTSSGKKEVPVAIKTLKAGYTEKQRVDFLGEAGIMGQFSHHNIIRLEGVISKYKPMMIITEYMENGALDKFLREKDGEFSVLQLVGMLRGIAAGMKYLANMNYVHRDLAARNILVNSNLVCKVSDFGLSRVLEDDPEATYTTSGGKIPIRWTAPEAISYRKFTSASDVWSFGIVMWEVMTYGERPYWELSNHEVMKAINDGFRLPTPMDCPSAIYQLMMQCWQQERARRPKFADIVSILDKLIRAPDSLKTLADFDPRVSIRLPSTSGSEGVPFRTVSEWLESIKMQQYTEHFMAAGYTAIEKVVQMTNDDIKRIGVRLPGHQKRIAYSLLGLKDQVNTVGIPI
Serine/threonine-protein kinase Chk1 (Homo sapiens), sequence (O14757 whole entry): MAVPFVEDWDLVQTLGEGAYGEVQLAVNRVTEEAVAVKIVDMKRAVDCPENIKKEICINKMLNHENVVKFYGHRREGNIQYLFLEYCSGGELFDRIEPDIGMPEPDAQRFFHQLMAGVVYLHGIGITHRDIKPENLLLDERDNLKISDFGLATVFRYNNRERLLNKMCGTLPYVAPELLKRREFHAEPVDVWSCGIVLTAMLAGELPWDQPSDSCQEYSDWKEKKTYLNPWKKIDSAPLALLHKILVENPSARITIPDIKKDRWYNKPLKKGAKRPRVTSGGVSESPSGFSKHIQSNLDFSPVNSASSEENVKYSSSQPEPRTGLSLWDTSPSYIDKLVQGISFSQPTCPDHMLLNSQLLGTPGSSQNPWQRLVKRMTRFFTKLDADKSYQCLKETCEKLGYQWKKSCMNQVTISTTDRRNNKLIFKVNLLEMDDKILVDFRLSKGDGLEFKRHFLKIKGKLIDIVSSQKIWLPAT
Mitogen-activated protein kinase kinase kinase 7 (Homo sapiens), sequence (O43318 whole entry): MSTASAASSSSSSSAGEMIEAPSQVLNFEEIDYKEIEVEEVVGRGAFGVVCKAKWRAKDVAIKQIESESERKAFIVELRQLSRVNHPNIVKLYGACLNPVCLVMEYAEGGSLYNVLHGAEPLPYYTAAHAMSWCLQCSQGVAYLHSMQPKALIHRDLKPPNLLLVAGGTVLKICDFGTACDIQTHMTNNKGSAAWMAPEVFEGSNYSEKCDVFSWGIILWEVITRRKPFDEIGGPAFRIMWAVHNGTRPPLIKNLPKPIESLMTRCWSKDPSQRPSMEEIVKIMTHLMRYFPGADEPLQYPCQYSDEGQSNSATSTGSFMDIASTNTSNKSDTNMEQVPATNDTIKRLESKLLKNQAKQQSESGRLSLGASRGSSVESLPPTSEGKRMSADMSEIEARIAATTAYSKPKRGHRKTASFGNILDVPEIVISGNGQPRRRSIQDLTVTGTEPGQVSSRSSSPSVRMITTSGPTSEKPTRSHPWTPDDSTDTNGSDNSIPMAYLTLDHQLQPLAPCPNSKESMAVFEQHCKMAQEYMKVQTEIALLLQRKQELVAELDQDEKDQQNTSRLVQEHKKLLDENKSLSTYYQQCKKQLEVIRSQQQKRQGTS
Phosphorylase b kinase gamma catalytic chain, skeletal muscle/heart isoform (Homo sapiens), sequence (Q16816 whole entry, looked up, canonical isoform): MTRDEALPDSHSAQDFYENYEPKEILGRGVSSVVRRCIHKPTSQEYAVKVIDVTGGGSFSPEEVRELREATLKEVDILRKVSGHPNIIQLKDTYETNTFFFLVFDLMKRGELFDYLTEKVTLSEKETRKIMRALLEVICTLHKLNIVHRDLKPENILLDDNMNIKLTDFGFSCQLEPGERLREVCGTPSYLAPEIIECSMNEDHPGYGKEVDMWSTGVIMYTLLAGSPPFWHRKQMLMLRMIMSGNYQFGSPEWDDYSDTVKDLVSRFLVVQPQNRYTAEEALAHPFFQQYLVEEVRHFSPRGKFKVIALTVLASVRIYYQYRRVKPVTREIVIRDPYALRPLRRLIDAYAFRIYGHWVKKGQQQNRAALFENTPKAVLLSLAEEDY
Death-associated protein kinase 2 (Homo sapiens), sequence (Q9UIK4 whole entry, looked up): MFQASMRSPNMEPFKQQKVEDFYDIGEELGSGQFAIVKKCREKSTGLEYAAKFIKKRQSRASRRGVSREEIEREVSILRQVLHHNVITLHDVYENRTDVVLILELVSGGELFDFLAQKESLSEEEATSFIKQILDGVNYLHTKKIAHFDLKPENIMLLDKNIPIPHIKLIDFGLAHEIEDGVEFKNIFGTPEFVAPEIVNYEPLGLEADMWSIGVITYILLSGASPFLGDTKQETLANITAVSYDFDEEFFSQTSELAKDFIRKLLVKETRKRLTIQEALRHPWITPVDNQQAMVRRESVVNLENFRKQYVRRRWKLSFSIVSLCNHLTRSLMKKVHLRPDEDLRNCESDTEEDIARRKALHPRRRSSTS
Calcium/calmodulin-dependent protein kinase type II subunit gamma (Homo sapiens), sequence (Q13555 whole entry): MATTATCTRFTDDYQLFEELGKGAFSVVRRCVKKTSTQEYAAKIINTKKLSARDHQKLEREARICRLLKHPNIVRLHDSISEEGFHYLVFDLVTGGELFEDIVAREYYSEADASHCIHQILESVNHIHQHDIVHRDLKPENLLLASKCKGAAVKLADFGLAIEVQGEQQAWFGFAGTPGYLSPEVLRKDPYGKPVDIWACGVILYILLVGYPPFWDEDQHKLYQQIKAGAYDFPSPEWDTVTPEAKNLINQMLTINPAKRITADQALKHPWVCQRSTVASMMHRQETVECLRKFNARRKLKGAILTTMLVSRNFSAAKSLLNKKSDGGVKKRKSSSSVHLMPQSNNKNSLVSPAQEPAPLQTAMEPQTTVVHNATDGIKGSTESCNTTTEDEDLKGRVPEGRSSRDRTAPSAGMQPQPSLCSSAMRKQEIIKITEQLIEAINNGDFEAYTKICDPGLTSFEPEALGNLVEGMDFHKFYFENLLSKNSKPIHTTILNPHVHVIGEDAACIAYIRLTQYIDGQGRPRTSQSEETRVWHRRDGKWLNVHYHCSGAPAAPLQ
Calcium/calmodulin-dependent protein kinase type II subunit alpha (Homo sapiens), sequence (Q9UQM7 whole entry): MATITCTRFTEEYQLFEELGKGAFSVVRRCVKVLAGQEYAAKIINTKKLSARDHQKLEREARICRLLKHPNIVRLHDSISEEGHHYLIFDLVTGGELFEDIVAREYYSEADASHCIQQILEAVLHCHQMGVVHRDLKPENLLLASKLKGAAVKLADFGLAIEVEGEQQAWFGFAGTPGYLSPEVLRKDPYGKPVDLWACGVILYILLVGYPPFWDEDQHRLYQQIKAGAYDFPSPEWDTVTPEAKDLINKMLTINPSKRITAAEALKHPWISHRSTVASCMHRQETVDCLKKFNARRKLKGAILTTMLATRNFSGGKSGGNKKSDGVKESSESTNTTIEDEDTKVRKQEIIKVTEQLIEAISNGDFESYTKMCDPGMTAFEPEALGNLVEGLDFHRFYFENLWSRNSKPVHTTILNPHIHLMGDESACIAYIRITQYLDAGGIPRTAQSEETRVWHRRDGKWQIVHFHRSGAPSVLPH
Cyclin-dependent kinase 7 (Homo sapiens), sequence (P50613 whole entry): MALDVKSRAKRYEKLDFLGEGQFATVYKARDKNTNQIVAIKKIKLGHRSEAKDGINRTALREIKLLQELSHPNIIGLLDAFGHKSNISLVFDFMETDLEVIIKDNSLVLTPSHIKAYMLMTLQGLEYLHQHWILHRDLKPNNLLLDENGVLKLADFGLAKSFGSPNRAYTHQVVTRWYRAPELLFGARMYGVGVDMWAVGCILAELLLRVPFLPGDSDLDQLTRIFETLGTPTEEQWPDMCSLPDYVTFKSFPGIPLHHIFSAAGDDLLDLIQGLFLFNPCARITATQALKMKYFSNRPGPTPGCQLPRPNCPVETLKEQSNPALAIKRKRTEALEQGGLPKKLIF
Serine/threonine-protein kinase DCLK1, sequence (O15075 whole entry): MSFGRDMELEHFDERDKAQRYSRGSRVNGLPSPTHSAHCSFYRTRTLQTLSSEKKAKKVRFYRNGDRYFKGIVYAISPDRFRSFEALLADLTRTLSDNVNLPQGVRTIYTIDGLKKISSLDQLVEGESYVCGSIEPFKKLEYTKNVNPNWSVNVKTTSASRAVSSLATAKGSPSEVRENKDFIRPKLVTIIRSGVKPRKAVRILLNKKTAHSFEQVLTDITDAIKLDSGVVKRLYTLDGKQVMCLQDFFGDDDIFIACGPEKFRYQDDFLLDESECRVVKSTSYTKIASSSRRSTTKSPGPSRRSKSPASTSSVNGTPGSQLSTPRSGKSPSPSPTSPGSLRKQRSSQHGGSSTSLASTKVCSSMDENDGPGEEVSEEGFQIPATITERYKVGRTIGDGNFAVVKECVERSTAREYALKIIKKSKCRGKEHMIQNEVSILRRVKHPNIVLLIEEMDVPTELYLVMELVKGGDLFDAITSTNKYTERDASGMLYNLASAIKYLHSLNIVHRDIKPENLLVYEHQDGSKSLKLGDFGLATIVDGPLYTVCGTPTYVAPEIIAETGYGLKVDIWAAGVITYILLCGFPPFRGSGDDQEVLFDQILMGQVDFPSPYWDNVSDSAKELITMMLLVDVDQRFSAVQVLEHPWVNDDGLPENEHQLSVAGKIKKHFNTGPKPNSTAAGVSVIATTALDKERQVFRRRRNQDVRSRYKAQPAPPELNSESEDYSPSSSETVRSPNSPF

Turning to `CN1C(=O)c2sccc2N(C)c2nc(Nc3ccc(S(N)(=O)=O)cc3)ncc21`, the IC50 came to 38.1 nM in [1], 27.9 nM in [21] and 355 nM in [22]. Moreover, the Activity in data set [2] was found to be 76%; in [3], 100%; in data set [4], 77%; in data set [5] it was 100%; in [6] it was 60%; in [7], 73%. Also, the Activity came out at 100% in data set [8]; 99% in data set [9]; 100% in [10]; 82% in data set [11]; 100% in data set [12]; 100% in [13]. The Activity in data set [14] worked out at 93%; in data set [15], 100%; in data set [16] it was 100%; in data set [17], 100%; in data set [18], 97%; in data set [19], 71%. For the same compound, the Activity in data set [20] was 90%; in the data set on Mus musculus it was 100%. Also, the clearance in [23] was 65.8 mL/min/kg.
